From ChEMBL document CHEMBL1629475, “Synthesis of new chalcone derivatives containing a rhodanine-3-acetic acid moiety with potential anti-bacterial activity” (2010)
≈ marks a conversion by molar mass, not a printed value. Calls of active or inactive are those of the source. No cut-off for these calls is given here.

Key:
Staphylococcus aureus [1] = test: Antibacterial activity against Staphylococcus aureus KCTC 209 after 20 hrs by twofold serial dilution technique; assay type: functional; conditions: KCTC 209, 20 h
How it was run: (§1)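 Inoculum was 10⁵ CFU/mL. MIC was read after 20 h at 37 °C. The MRSA and QRSA strains were multidrug-resistant clinical isolates. Oxacillin and norfloxacin served as positive controls.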

Staphylococcus aureus [2] = test: Antibacterial activity against Staphylococcus aureus KCTC 209 at 64 ug/ml; assay type: functional, organism-based
Staphylococcus aureus [3] = test: Antibacterial activity against Staphylococcus aureus KCTC 503 after 20 hrs by twofold serial dilution technique; assay type: functional; conditions: KCTC 503, 20 h; how it was run: as §1
Streptococcus mutans [4] = test: Antibacterial activity against Streptococcus mutans KCTC 3289 at 64 ug/ml; assay type: functional, organism-based
Escherichia coli [5] = test: Antibacterial activity against Escherichia coli 1924 after 20 hrs by twofold serial dilution technique; assay type: functional; conditions: Escherichia coli, 1924, 20 h; how it was run: as §1
Staphylococcus aureus [6] = test: Antibacterial activity against Staphylococcus aureus RN 4220 after 20 hrs by twofold serial dilution technique; assay type: functional; conditions: RN 4220, 20 h; how it was run: as §1
Streptococcus mutans [7] = test: Antibacterial activity against Streptococcus mutans KCTC 3289 after 20 hrs by twofold serial dilution technique; assay type: functional; conditions: KCTC 3289, 20 h
How it was run: (§2)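 Inoculum was 10⁵ CFU/mL, and MIC was read after incubation at 37 °C for 20 h. Oxacillin and norfloxacin were the positive controls.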

Streptococcus mutans [8] = test: Antibacterial activity against Streptococcus mutans KCTC 3065 at 64 ug/ml; assay type: functional, organism-based
Staphylococcus aureus [9] = test: Antibacterial activity against Staphylococcus aureus RN 4220 at 64 ug/ml; assay type: functional, organism-based
Escherichia coli [10] = test: Antibacterial activity against Escherichia coli 1924 at 64 ug/ml; assay type: functional, organism-based
Staphylococcus aureus [11] = test: Antibacterial activity against Staphylococcus aureus KCTC 503 at 64 ug/ml; assay type: functional, organism-based
Escherichia coli [12] = test: Antibacterial activity against Escherichia coli 1356 after 20 hrs by twofold serial dilution technique; assay type: functional; conditions: Escherichia coli, 1356, 20 h; how it was run: as §1
Streptococcus mutans [13] = test: Antibacterial activity against Streptococcus mutans KCTC 3065 after 20 hrs by twofold serial dilution technique; assay type: functional; conditions: KCTC 3065, 20 h; how it was run: as §2
Escherichia coli [14] = test: Antibacterial activity against Escherichia coli 1356 at 64 ug/ml; assay type: functional, organism-based
Staphylococcus aureus [15] = test: Antibacterial activity against Staphylococcus aureus MRSA CCARM 3167 after 20 hrs by twofold serial dilution technique; assay type: functional; conditions: MRSA CCARM 3167, 20 h; how it was run: as §1
Staphylococcus aureus [16] = test: Antibacterial activity against Staphylococcus aureus QRSA CCARM 3505 after 20 hrs by twofold serial dilution technique; assay type: functional; conditions: QRSA CCARM 3505, 20 h; how it was run: as §1
Staphylococcus aureus [17] = test: Antibacterial activity against Staphylococcus aureus QRSA CCARM 3519 after 20 hrs by twofold serial dilution technique; assay type: functional; conditions: QRSA CCARM 3519, 20 h; how it was run: as §1
Staphylococcus aureus [18] = test: Antibacterial activity against Staphylococcus aureus MRSA CCARM 3506 after 20 hrs by twofold serial dilution technique; assay type: functional; conditions: MRSA CCARM 3506, 20 h; how it was run: as §1

SMILES | MIC (Staphylococcus aureus [1]) | MIC (Staphylococcus aureus [3]) | MIC (Escherichia coli [5]) | MIC (Staphylococcus aureus [6]) | MIC (Streptococcus mutans [7]) | MIC (Escherichia coli [12]) | MIC (Streptococcus mutans [13]) | MIC (Staphylococcus aureus [15]) | MIC (Staphylococcus aureus [16]) | MIC (Staphylococcus aureus [17]) | MIC (Staphylococcus aureus [18]) | Activity (Staphylococcus aureus [2]) | Activity (Streptococcus mutans [4]) | Activity (Streptococcus mutans [8]) | Activity (Staphylococcus aureus [9]) | Activity (Escherichia coli [10]) | Activity (Staphylococcus aureus [11]) | Activity (Escherichia coli [14])
O=C(O)CN1C(=O)/C(=C\c2ccc(/C=C/C(=O)c3ccccc3Br)cc2)SC1=S | > 64 µg/mL | > 64 µg/mL | > 64 µg/mL | > 64 µg/mL | > 64 µg/mL | > 64 µg/mL | > 64 µg/mL | – | – | – | – | inactive | inactive | inactive | inactive | inactive | inactive | inactive
O=Cc1ccc(/C=C/C(=O)c2ccc(Cl)cc2Cl)cc1 | 64 µg/mL (≈ 210 µM) | 64 µg/mL (≈ 210 µM) | > 64 µg/mL | 64 µg/mL (≈ 210 µM) | > 64 µg/mL | > 64 µg/mL | > 64 µg/mL | – | – | – | – | – | – | – | – | inactive | – | inactive
CC(=O)Nc1ccc(C(=O)/C=C/c2ccc(/C=C3/SC(=S)N(CC(=O)O)C3=O)cc2)cc1 | > 64 µg/mL | > 64 µg/mL | > 64 µg/mL | > 64 µg/mL | > 64 µg/mL | > 64 µg/mL | > 64 µg/mL | – | – | – | – | – | – | – | – | inactive | – | inactive
Cc1ccc(C(=O)/C=C/c2ccc(/C=C3/SC(=S)N(CC(=O)O)C3=O)cc2)cc1 | 64 µg/mL (≈ 151 µM) | 64 µg/mL (≈ 151 µM) | > 64 µg/mL | 64 µg/mL (≈ 151 µM) | 64 µg/mL (≈ 151 µM) | > 64 µg/mL | 64 µg/mL (≈ 151 µM) | – | – | – | – | – | – | – | – | inactive | – | inactive
O=C(O)CN1C(=O)/C(=C\c2ccc(/C=C/C(=O)c3ccc([N+](=O)[O-])cc3)cc2)SC1=S | 4 µg/mL (≈ 8.8 µM) | 4 µg/mL (≈ 8.8 µM) | > 64 µg/mL | 4 µg/mL (≈ 8.8 µM) | 8 µg/mL (≈ 17.6 µM) | > 64 µg/mL | 8 µg/mL (≈ 17.6 µM) | 4 µg/mL (≈ 8.8 µM) | 4 µg/mL (≈ 8.8 µM) | 4 µg/mL (≈ 8.8 µM) | 4 µg/mL (≈ 8.8 µM) | – | – | – | – | inactive | – | inactive
CCn1cc(C(=O)O)c(=O)c2cc(F)c(N3CCNCC3)cc21 [NORFLOXACIN] | 4 µg/mL (≈ 12.5 µM) | 2 µg/mL (≈ 6.26 µM) | 16 µg/mL (≈ 50.1 µM) | 2 µg/mL (≈ 6.26 µM) | 1 µg/mL (≈ 3.13 µM) | 16 µg/mL (≈ 50.1 µM) | 1 µg/mL (≈ 3.13 µM) | 8 µg/mL (≈ 25.1 µM) | > 64 µg/mL | > 64 µg/mL | 4 µg/mL (≈ 12.5 µM) | – | – | – | – | – | – | –

More lines, main results first:

MIC (Staphylococcus aureus [1]) | MIC (Staphylococcus aureus [3]) | MIC (Escherichia coli [5]) | MIC (Staphylococcus aureus [6]) | MIC (Streptococcus mutans [7]) | MIC (Escherichia coli [12]) | MIC (Streptococcus mutans [13]) | MIC (Staphylococcus aureus [15]) | MIC (Staphylococcus aureus [16]) | MIC (Staphylococcus aureus [17]) | MIC (Staphylococcus aureus [18]) | SMILES | Activity (Staphylococcus aureus [2]) | Activity (Streptococcus mutans [4]) | Activity (Streptococcus mutans [8]) | Activity (Staphylococcus aureus [9]) | Activity (Escherichia coli [10]) | Activity (Staphylococcus aureus [11]) | Activity (Escherichia coli [14])
8 µg/mL (≈ 16.4 µM) | 8 µg/mL (≈ 16.4 µM) | > 64 µg/mL | 8 µg/mL (≈ 16.4 µM) | 8 µg/mL (≈ 16.4 µM) | > 64 µg/mL | 8 µg/mL (≈ 16.4 µM) | 8 µg/mL (≈ 16.4 µM) | 8 µg/mL (≈ 16.4 µM) | 8 µg/mL (≈ 16.4 µM) | 8 µg/mL (≈ 16.4 µM) | O=C(O)CN1C(=O)/C(=C\c2ccc(/C=C/C(=O)c3cccc(Br)c3)cc2)SC1=S | – | – | – | – | inactive | – | inactive
64 µg/mL (≈ 146 µM) | 64 µg/mL (≈ 146 µM) | > 64 µg/mL | 64 µg/mL (≈ 146 µM) | 64 µg/mL (≈ 146 µM) | > 64 µg/mL | 64 µg/mL (≈ 146 µM) | – | – | – | – | COc1ccc(C(=O)/C=C/c2ccc(/C=C3/SC(=S)N(CC(=O)O)C3=O)cc2)cc1 | – | – | – | – | inactive | – | inactive
64 µg/mL (≈ 144 µM) | 64 µg/mL (≈ 144 µM) | > 64 µg/mL | 64 µg/mL (≈ 144 µM) | 64 µg/mL (≈ 144 µM) | > 64 µg/mL | 64 µg/mL (≈ 144 µM) | – | – | – | – | O=C(O)CN1C(=O)/C(=C\c2ccc(/C=C/C(=O)c3cccc(Cl)c3)cc2)SC1=S | – | – | – | – | inactive | – | inactive
8 µg/mL (≈ 18.2 µM) | 8 µg/mL (≈ 18.2 µM) | > 64 µg/mL | 8 µg/mL (≈ 18.2 µM) | 8 µg/mL (≈ 18.2 µM) | > 64 µg/mL | 8 µg/mL (≈ 18.2 µM) | 8 µg/mL (≈ 18.2 µM) | 8 µg/mL (≈ 18.2 µM) | 8 µg/mL (≈ 18.2 µM) | 8 µg/mL (≈ 18.2 µM) | COc1cccc(C(=O)/C=C/c2ccc(/C=C3/SC(=S)N(CC(=O)O)C3=O)cc2)c1 | – | – | – | – | inactive | – | inactive
> 64 µg/mL | > 64 µg/mL | > 64 µg/mL | > 64 µg/mL | > 64 µg/mL | > 64 µg/mL | > 64 µg/mL | – | – | – | – | COCOc1cccc(C(=O)/C=C/c2ccc(/C=C3/SC(=S)N(CC(=O)O)C3=O)cc2)c1 | – | – | – | – | inactive | – | inactive
